Screening results deposited in PubChem BioAssay by The Scripps Research Institute Molecular Screening Center.
CHO parental Ca = counter-screen: ATP calcium response change in parental CHO cells | parental CHO-K1, ATP-induced calcium, Fluo-8 fluorescence | 0.63% of 330,000 active | inhibition, % at 5.6 µM;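 active = inhibition above that plate's mean sample inhibition plus 3 SD, cut at about 26% in these data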;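 also: 0% = ATP-challenged DMSO wells and 100% = DMSO wells without ATP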
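material = parental CHO cells | also added = ATP as calcium-mobilizing challenge | dosing = single point at 5.6 µM | detection = intracellular calcium via Fluo-8 no-wash fluorescent dye | read-out = % inhibition | benchmarks = low control ATP plus DMSO, high control DMSO only | repeats = one well per compound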
OX1R antag-1 = antagonists of human orexin 1 receptor; CHO/OX1R cells, Fluo-8 calcium fluorescence, orexin A; AID 434989; O43613; 0.43% of 330,000 active; inhibition, % at 5 µM;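 active = inhibition above its plate's threshold, mean inhibition of all tested compounds on the plate plus 3 SD, cut at about 37% in these data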;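 also: 0% = orexin A challenge wells and 100% = SB-334867-A antagonist wells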
Target sequence (O43613 whole entry, looked up): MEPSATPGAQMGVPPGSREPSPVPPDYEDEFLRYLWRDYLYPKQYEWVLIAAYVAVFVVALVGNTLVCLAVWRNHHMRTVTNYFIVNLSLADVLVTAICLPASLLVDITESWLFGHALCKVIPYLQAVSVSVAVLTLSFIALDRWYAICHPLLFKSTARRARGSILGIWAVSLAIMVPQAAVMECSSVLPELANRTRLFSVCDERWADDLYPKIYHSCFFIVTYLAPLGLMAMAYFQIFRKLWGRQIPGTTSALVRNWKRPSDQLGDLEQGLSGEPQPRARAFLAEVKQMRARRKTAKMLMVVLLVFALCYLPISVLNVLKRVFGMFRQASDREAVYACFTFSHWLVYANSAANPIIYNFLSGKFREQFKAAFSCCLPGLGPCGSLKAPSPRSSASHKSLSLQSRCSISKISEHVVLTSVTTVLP
TAAR1 agonist = human TAAR1 agonism; Q96RJ0; CHO RD-HGA16 TAAR1, Fluo-8 calcium fluorescence; vehicle wells 0%, saturating PEA agonist 100%; activation, % at 3 µM; 0.99% of 360,000 active; AID 624467;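 active = activation above the mean activation of all test compounds in the run plus 3 SD, cut at about 38% in these data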
Target sequence (Q96RJ0 whole entry, looked up): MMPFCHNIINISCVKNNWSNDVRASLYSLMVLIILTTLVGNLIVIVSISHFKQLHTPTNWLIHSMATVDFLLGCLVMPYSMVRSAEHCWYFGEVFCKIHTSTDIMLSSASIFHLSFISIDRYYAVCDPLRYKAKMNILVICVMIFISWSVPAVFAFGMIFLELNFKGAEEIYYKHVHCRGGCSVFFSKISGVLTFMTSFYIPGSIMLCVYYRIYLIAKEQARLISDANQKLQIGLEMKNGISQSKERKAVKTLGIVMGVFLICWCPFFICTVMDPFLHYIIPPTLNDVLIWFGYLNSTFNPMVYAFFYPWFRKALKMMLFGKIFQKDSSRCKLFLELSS
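test system = CHO RD-HGA16 cells carrying human TAAR1 plus Gα16 | schedule = 17-24 h seeding, 75 min 37 °C dye, 30 min RT | compound dosing = 3 µM single concentration | control set = DMSO and PEA EC100 | replicates = n 1 | signal = Fluo-8 fluorescence, 5 s baseline then 140 s kinetic read | measure = percent activation vs PEA EC100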
OX1R antag-2 = blocks the human orexin 1 receptor. OX1R-expressing cells, FRET antagonist read-out. inhibition, % at 6.6 µM. 1.8% of 330,000 active. AID 485270; in the data active = inhibition mostly above about 38%, no sharp cut-off; inactive = mostly below about 40%;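 also: 0% = agonist challenge alone and 100% = reference antagonist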
GalR3 antagonist = human GalR3 antagonism; HEK293 GalR3-CNG cAMP membrane potential fluorescence; galR3 body fused to GalR1 C-terminus; inhibition, % at 3 µM; AID 651719; O60755; 0.44% of 360,000 active;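 active = inhibition above the screen-wide average plus 3 SD, cut at about 13% in these data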;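 also: forskolin and galanin both at EC90 stimulate the cells; cAMP rise reported by CNG channel membrane potential dye signal; 0% = forskolin plus galanin with DMSO and 100% = forskolin alone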
TAAR1 antag = human TAAR1 antagonism; Q96RJ0; CHO RD-HGA16 TAAR1, Fluo-8 calcium fluorescence, antagonist; inhibition, % at 3 µM; 1.5% of 360,000 active;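 active = inhibition above a per-plate cutoff, the mean inhibition of test compounds on that plate plus 3 SD, cut at about 49% in these data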;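 also: 0% = DMSO plus EC80 beta-PEA response and 100% = DMSO alone without agonist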
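Assay system: RD-HGA16 CHO cells with stable hTAAR1 and Gα16 / Reagent: EC80 β-phenethylamine stimulus / Doses: 3 µM, single point / Timing: dye loading 75 min at 37 °C, then 30 min room temperature / Measured by: Fluo-8 intracellular calcium dye fluorescence, real-time kinetic reads / Controls: vehicle wells and EC80 agonist wells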
nonsel antag count = nonselective antagonist in TAAR1 antagonist counter-screen. shares compounds with TAAR1 antag. counterscreen cell line, calcium fluorescence, antagonist mode. inhibition, % at 3 µM. 77% of 2,400 active. AID 651780; in the data active = inhibition above about 22%;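 also: CHO-Ga16 host cells stimulated with ATP at an EC80 level; 0% = agonist EC80 plus vehicle and 100% = vehicle without agonist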
TAAR1 antag conf = confirmation of human TAAR1 antagonists; shares compounds with TAAR1 antag; TAAR1-expressing cells, fluorescence antagonist read-out; inhibition, % at 3 µM; 40% of 2,400 active; in the data active = inhibition above about 49%;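 also: CHO-Ga16 host cells challenged with agonist PEA near its EC80; 0% = agonist at EC80 plus vehicle and 100% = vehicle with no agonist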
Ga16 ag counter = nonselective Ga16 agonist in TAAR1 antagonist counter-screen; 18% of 2,400 active; activation, % at 3 µM; Ga16-expressing cells, calcium fluorescence, agonist counterscreen; shares compounds with TAAR1 antag; in the data active = activation above about 12%;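 also: 0% = vehicle wells and 100% = saturating stimulus response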
TAAR1 ag count = counter-screen for human TAAR1 antagonists: TAAR1 agonists; activation, % at 3 µM; shares compounds with TAAR1 antag; hTAAR1 cell line, fluorescence activation, agonist mode; 2% of 2,400 active; in the data active = activation above about 37%;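 also: CHO cells stably expressing TAAR1 with calcium dye readout; 0% = DMSO vehicle and 100% = full agonist response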
Numbers without * were called inactive. Most compounds without a hit are left out; they make up all but 4.2% or so of the library.

Results for O=C(Nc1ccc(N2CCN(C(=O)c3ccccc3)CC2)c(Cl)c1)c1ccc(Br)o1 ?
CHO parental Ca: 3; OX1R antag-1: 4; TAAR1 agonist: 17; OX1R antag-2: 13; GalR3 antagonist: -5; TAAR1 antag: 69*; nonsel antag count: 35*; TAAR1 antag conf: 47; Ga16 ag counter: 8; TAAR1 ag count: 5

Results for O=C(NCC1CCCO1)C(c1ccc(F)cc1)N(C(=O)Cn1nnc(-c2ccc(F)cc2)n1)c1cccc(O)c1 (stereo not drawn) ?
CHO parental Ca: -22; OX1R antag-1: -30; TAAR1 agonist: 16; OX1R antag-2: 12; GalR3 antagonist: -1; TAAR1 antag: 83*; nonsel antag count: 36*; TAAR1 antag conf: 55*; Ga16 ag counter: 11; TAAR1 ag count: 13

How did O=C(CCC(=O)N1CCOCC1)NCCc1ccc(F)cc1 do in these assays?
CHO parental Ca: -4; OX1R antag-1: -9; OX1R antag-2: 10; GalR3 antagonist: -3; nonsel antag count: -5; Ga16 ag counter: 1

What do the screens show for `Cc1cccc(NC(=O)Nc2cc(C)cc(C)n2)c1`?
CHO parental Ca: 7; OX1R antag-1: -9; TAAR1 agonist: -1; OX1R antag-2: 33; GalR3 antagonist: 2; TAAR1 antag: -6

How did Cc1nn(C)c(C)c1CN(C(=O)C1CCC(=O)N(C2CCCCCC2)C1)C(C)C (stereo not drawn) do in these assays?
CHO parental Ca: -10; OX1R antag-1: 1; TAAR1 agonist: 0; OX1R antag-2: 10; GalR3 antagonist: -6; TAAR1 antag: -15

What do the screens show for `COc1ccc(-c2cc(C(=O)N(C)CC(=O)Nc3ccccc3C(F)(F)F)c3ccccc3n2)cc1OC`?
TAAR1 agonist: 22; GalR3 antagonist: -8; TAAR1 antag: 67*; nonsel antag count: 34*; TAAR1 antag conf: 49*; Ga16 ag counter: 8; TAAR1 ag count: 9

Results for O=C(c1ccc(CS(=O)Cc2ccccc2Cl)o1)N1CCN(c2ccccn2)CC1 (stereo not drawn) ?
CHO parental Ca: -27; OX1R antag-1: -34; TAAR1 agonist: 17; OX1R antag-2: -3; GalR3 antagonist: -2; TAAR1 antag: 49*; nonsel antag count: 15; TAAR1 antag conf: 32; Ga16 ag counter: 8; TAAR1 ag count: 6

Results for COCCN(CC(=O)Nc1cccc(C)c1C)C(=O)c1cc(-c2ccncc2)nc2ccccc12 ?
CHO parental Ca: -45; OX1R antag-1: -38; TAAR1 agonist: 18; OX1R antag-2: 2; GalR3 antagonist: -1; TAAR1 antag: 74*; nonsel antag count: 31*; TAAR1 antag conf: 56*; Ga16 ag counter: 7; TAAR1 ag count: 6

What do the screens show for `c1cncc(Nc2nc(-c3cccnc3)cs2)c1`?
CHO parental Ca: -6; OX1R antag-1: -14; TAAR1 agonist: 1; OX1R antag-2: 12; GalR3 antagonist: -4; TAAR1 antag: 17

Results for Cc1ccc(C2C(C#N)=C(N)Oc3cc4c(cc32)OCO4)cc1 (stereo not drawn) ?
CHO parental Ca: -8; OX1R antag-1: -13; TAAR1 agonist: 1; OX1R antag-2: 30; GalR3 antagonist: 1; TAAR1 antag: -18

What do the screens show for `CCN(CC)c1ccc(NC(=O)/C=C/c2cc(Br)ccc2OC)cc1`?
CHO parental Ca: -10; OX1R antag-1: -19; TAAR1 agonist: -1; OX1R antag-2: 50*; GalR3 antagonist: 0; TAAR1 antag: 74*; nonsel antag count: 10; TAAR1 antag conf: 35; Ga16 ag counter: 6; TAAR1 ag count: 6

Results for O=C(c1oc2ccccc2c1CSCc1ccccc1)N1CCN(c2ncccn2)CC1 ?
CHO parental Ca: -8; OX1R antag-1: -7; TAAR1 agonist: 11; OX1R antag-2: 13; GalR3 antagonist: -3; TAAR1 antag: 65*; nonsel antag count: 30*; TAAR1 antag conf: 41; Ga16 ag counter: 5; TAAR1 ag count: 4

How did Cc1cc(NC(=O)c2ccccc2Cl)c(C(C)C)cc1O do in these assays?
CHO parental Ca: -2; OX1R antag-1: -2; TAAR1 agonist: 12; OX1R antag-2: 19; GalR3 antagonist: -8; TAAR1 antag: 0

Results for C=CCn1c(SCc2c(C)noc2C)nc2cc(C(=O)O)ccc2c1=O ?
CHO parental Ca: -1; OX1R antag-1: -7; TAAR1 agonist: 11; OX1R antag-2: 20; GalR3 antagonist: -8; TAAR1 antag: 76*; nonsel antag count: 5; TAAR1 antag conf: 3; Ga16 ag counter: 2; TAAR1 ag count: 8

What do the screens show for `CCCn1c(=O)[nH]c(=O)c2c1nc(-c1ccc(OC(F)(F)C(F)C(F)(F)F)cc1)n2CCOC` (stereo not drawn)?
CHO parental Ca: -10; OX1R antag-1: -10; TAAR1 agonist: -1; OX1R antag-2: 35; GalR3 antagonist: -4; TAAR1 antag: 6

What do the screens show for `O=[N+]([O-])c1ccc(Sc2cccc3cccnc23)c2cccnc12`?
CHO parental Ca: -13; OX1R antag-1: -23; TAAR1 agonist: 13; OX1R antag-2: 6; GalR3 antagonist: -4; TAAR1 antag: 7

How did O=C(CCc1ccccc1)N[C@@H]1c2ccccc2CC[C@@H]1OCc1ccccc1 do in these assays?
CHO parental Ca: -21; OX1R antag-1: 11; TAAR1 agonist: 9; OX1R antag-2: 22; GalR3 antagonist: -5; TAAR1 antag: 53*; nonsel antag count: 10; TAAR1 antag conf: 16; Ga16 ag counter: -1; TAAR1 ag count: -2

How did CCN(CC(=O)Nc1ccc(NC(C)=O)cc1)C(=O)c1oc2c(ccc3ccccc32)c1C do in these assays?
CHO parental Ca: -27; OX1R antag-1: -16; TAAR1 agonist: 33; OX1R antag-2: 3; GalR3 antagonist: -1; TAAR1 antag: 64*; nonsel antag count: 39*; TAAR1 antag conf: 61*; Ga16 ag counter: 18*; TAAR1 ag count: 28
